Shown are actives, neighbours in structure and some others; about 3.1% of the full set was active somewhere.
GPR7 antag = blocks human GPR7 receptor signaling | P48145 | GPR7-expressing cells, fluorescence antagonist assay | inhibition, % at 4.4 µM | hit rate 1.1% among 290,000 | AID 1861; in the data active = inhibition above about 16%, passing the limit was not always enough;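 note: cells stimulated with the agonist NPW; 0% = agonist with vehicle and 100% = vehicle without agonist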
Target sequence (P48145 whole entry, looked up): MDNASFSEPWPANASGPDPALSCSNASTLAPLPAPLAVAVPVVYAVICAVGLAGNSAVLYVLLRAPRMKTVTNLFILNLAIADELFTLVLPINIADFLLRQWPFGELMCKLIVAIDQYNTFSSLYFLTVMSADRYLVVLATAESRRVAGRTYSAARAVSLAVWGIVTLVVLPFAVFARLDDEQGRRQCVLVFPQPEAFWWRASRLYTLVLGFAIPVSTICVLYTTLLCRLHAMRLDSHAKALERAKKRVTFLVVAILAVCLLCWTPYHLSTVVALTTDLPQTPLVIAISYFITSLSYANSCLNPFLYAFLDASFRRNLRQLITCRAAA
OX1R antag-1 = blocks the human orexin 1 receptor; O43613; OX1R-expressing cells, FRET antagonist read-out; inhibition, % at 6.6 µM; hit rate 1.8% among 330,000; AID 485270; in the data active = inhibition mostly above about 38%, no sharp cut-off; inactive = mostly below about 40%;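 note: 0% = agonist challenge alone and 100% = reference antagonist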
CHO parental Ca = signal in parental CHO cells, OX1R antagonist counter-screen | parental CHO-K1, ATP-induced calcium, Fluo-8 fluorescence | inhibition, % at 5.6 µM | hit rate 0.63% among 330,000 | AID 463079;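 active = inhibition above that plate's mean sample inhibition plus 3 SD, cut at about 26% in these data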;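 note: 0% = ATP-challenged DMSO wells and 100% = DMSO wells without ATP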
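Test system: untransfected parental CHO cell line; also added: ATP stimulus; dosing: 5.6 µM, single dose; signal: calcium-sensitive Fluo-8 fluorescence; measure: percent inhibition of ATP-evoked calcium rise, normalized to controls; benchmarks: low control ATP plus DMSO, high control DMSO only; replication: one well per compound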
OX1R antag-2 = blocks the human orexin 1 receptor | O43613 | CHO/OX1R cells, Fluo-8 calcium fluorescence, orexin A | inhibition, % at 5 µM | hit rate 0.43% among 330,000 | AID 434989;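 active = inhibition above its plate's threshold, mean inhibition of all tested compounds on the plate plus 3 SD, cut at about 37% in these data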;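 note: 0% = orexin A challenge wells and 100% = SB-334867-A antagonist wells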
GalR3 antagonist = blocks the human galanin receptor 3; O60755; inhibition, % at 3 µM; HEK293 GalR3-CNG cAMP membrane potential fluorescence; galR3 body fused to GalR1 C-terminus; hit rate 0.44% among 360,000; AID 651719;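 active = inhibition above the screen-wide average plus 3 SD, cut at about 13% in these data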;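 note: forskolin and galanin both at EC90 stimulate the cells; cAMP rise reported by CNG channel membrane potential dye signal; 0% = forskolin plus galanin with DMSO and 100% = forskolin alone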
Target sequence (O60755 1-299 limits assumed): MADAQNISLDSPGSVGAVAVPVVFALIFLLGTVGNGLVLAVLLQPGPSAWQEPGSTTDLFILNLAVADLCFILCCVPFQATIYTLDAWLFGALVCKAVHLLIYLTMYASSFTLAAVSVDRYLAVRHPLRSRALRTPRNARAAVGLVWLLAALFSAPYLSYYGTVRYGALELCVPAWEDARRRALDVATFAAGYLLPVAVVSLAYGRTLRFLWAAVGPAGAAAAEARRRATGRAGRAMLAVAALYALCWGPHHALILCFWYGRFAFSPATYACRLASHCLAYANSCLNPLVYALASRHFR
GalR3 antag conf = confirmation of human galanin receptor 3 antagonists. shares compounds with GalR3 antagonist. HEK293 GalR3 CNG cAMP biosensor, membrane potential fluorescence; galR3 fused to GalR1 carboxy tail; challenged with forskolin and galanin at EC90. inhibition, % at 3 µM. hit rate 59% among 1,600. AID 652245;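 active = inhibition above the primary screen's cutoff, the mean inhibition of all screened compounds plus 3 SD, cut at about 13% in these data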;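 note: 0% = forskolin plus galanin and 100% = forskolin alone with DMSO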
HEK-CNG parental = counter-screen for GalR3 antagonists: nonspecific agonists in parental HEK-CNG cells; hit rate 10% among 1,600; HEK293-CNG parental cells, cAMP membrane potential fluorescence; normalised: DMSO wells 0%, forskolin wells 100%; shares compounds with GalR3 antagonist; activation, % at 3 µM; in the data active = activation above about 1.3%
The depositor's hits bear a star; nt = not tested or not shown.

SMILES | GPR7 antag | OX1R antag-1 | CHO parental Ca | OX1R antag-2 | GalR3 antagonist | GalR3 antag conf | HEK-CNG parental
O=C(Nc1ccc(Oc2ccccc2)cc1)c1csc([C@H]2C[C@H](O)[C@@H](CO)O2)n1 | nt | nt | nt | nt | 84* | 109* | -1
Cc1cc(S(=O)(=O)c2ccc(Cl)cc2)nc(S(=O)(=O)c2ccc(Cl)cc2)c1C#N | nt | nt | nt | nt | 16* | 11 | 0
COc1cccc(-c2cc(NC=O)c3ncc(-c4ccc(OC)c(OC)c4)n3c2)c1 | nt | nt | nt | nt | 38* | 39* | 1
C[C@@H]1CN(c2ccc(N3CCN(C(=O)OC(C)(C)C)C[C@H]3C)cc2C#N)CCN1Cc1ccccc1 | nt | nt | nt | nt | 3 | nt | nt
O=C(CN1C(=O)CC(c2ccccc2)Sc2ccccc21)NCC1CCCO1 (centres undefined) | -11 | 6 | -4 | -9 | -5 | nt | nt
N#Cc1c(N)nc(SCc2ccncc2)c(C#N)c1-c1cccs1 | -11 | 10 | 7 | 8 | 75* | 91* | 1
O=C(N/N=C\c1cn[nH]c1-c1ccccc1)c1ccc([N+](=O)[O-])cc1 | 7 | 36 | -14 | -9 | 2 | nt | nt
CCOc1ccc(/C=N/N2C(=O)C(CC(=O)Nc3ccc(F)cc3F)SC2=NC)cc1OC (centres undefined) | -9 | 11 | -1 | -1 | 0 | nt | nt
CC(C)c1ccc(NC2CCCN(C(=O)c3n[nH]c4c3CCC4)C2)cc1 (centres undefined) | 12 | 3 | -17 | -25 | 31* | 36* | 0
CC1=NCCN1CCNC(=O)Nc1ccc(C(C)(C)C)cc1 | 4 | 4 | -1 | -6 | -3 | nt | nt
COCCN1CCN(C(=O)c2ccc3nc(Cc4ccc(OC)c(OC)c4)oc3c2)CC1 | -5 | 6 | 8 | -4 | 88* | 48* | 0
CC1(C)CC2(CC(c3ccccc3)Oc3cc(O)ccc32)NC(=S)N1 (centres undefined) | -4 | 4 | -13 | -12 | -1 | nt | nt
CCN1C(=O)c2cccc3c(NC(=O)C(C)(C)C)ccc1c23 | 4 | 18 | -10 | -18 | -1 | nt | nt
N#CCC(=O)Nc1ccc(C(=O)OCC(=O)c2ccc3c(c2)NC(=O)CO3)cc1 | nt | -4 | 0 | -2 | 13* | 8 | 0
CCCOc1ccc(CSc2nc3ccccc3[nH]2)cc1 | 4 | 27 | 48* | 18 | 86* | 108* | -1
COc1cc(C#Cc2c(-c3ccccc3OC)oc3ccccc23)cc(OC)c1 | nt | 7 | -28 | -5 | 13* | 6 | 0
O=C(Nc1ccc(OCc2ccccc2)cc1)Nc1ccccc1C(=O)NCCCN1CCOCC1 | 5 | 4 | -12 | -14 | 17* | 8 | 0
O=C(NCC(=O)N1CCN(c2ccccc2)CC1)c1ccc(Cl)cc1 | 8 | 7 | -16 | -16 | 14* | 1 | 0
CCCCC(CC)C(=O)Nc1cc([N+](=O)[O-])ccc1F (centres undefined) | -5 | 35 | -4 | -17 | -4 | nt | nt
O=S(=O)(c1cccc2nsnc12)N1CCCC1 | -10 | 19 | 0 | -5 | -5 | nt | nt
O=C(Nc1ccccc1)/C(=C1\CCCN1)[N+](=O)[O-] | -2 | 8 | -5 | -6 | -1 | nt | nt
Cc1nc(C)n(CC(=O)N2CCCC(C(=O)c3cccc4ccccc34)C2)n1 (centres undefined) | -16 | 24 | -22 | -21 | 13* | -1 | 0
Fc1ccc(NC(=S)NNc2ncc(C(F)(F)F)cc2Cl)c(F)c1 | 20 | 24 | 7 | 24 | 92* | 97* | 0
CC(C(=O)Nc1ccc2[nH]c(=O)[nH]c2c1)N1CCN(Cc2ccc3c(c2)OCO3)CC1 (centres undefined) | nt | 5 | -6 | -5 | 13* | 13* | 0
O=C(Nc1cccc(Br)c1)c1ccc(CN2CCc3ccccc3C2)cc1 | 36 | -1 | -11 | -23 | 85* | 107* | 0
SMILES | GPR7 antag | OX1R antag-1 | CHO parental Ca | OX1R antag-2 | GalR3 antagonist | GalR3 antag conf | HEK-CNG parental
CC(=O)Nc1ccc(-c2csc(NC(=O)C3CC(=O)N(c4ccc5c(c4)OCCO5)C3)n2)cc1 (centres undefined) | -6 | 6 | -4 | -7 | 14* | 4 | 0
COc1ccc(OC)c2[nH]c(C(=O)N/N=C/c3ccccc3O)cc12 | 14 | 17 | -5 | -19 | -11 | nt | nt
CC(C)(C)NC(=O)CN(C(=O)c1snc(C(=O)NC2CCCCC2)c1N)c1ccccc1F | -14 | 4 | -32 | -29 | -10 | nt | nt
CC(C)(C)SCCNC(=O)/C=C/c1ccc(F)cc1 | 17 | 8 | -4 | -2 | 3 | nt | nt
COCC(C)n1c(C)cc(C(=O)COC(=O)c2n[nH]c3ccccc23)c1C (centres undefined) | 4 | 18 | -8 | -21 | -3 | nt | nt
COCCNC(=O)C/C(C)=N/NC(=O)C(=O)NC1CCCCC1 | -6 | 7 | -16 | -26 | 13* | 2 | 0
CC(C)CCOc1ccc(C2=NNC(=O)CC2)cc1 | -5 | 3 | -5 | 5 | 26* | 15* | 1
CC(C)(C)c1ccc(C(O)c2ncc(-c3ccc(F)cc3)[nH]2)cc1 (centres undefined) | nt | nt | nt | nt | -6 | nt | nt
O=C(NNc1ccnc2cc(Cl)ccc12)C1CCCCC1 | -8 | 43 | 35* | 31 | 27* | 112* | 0
COc1cc(C=NN=c2sc3ccccc3n2C)ccc1OCCO | nt | nt | nt | nt | -7 | nt | nt
CCCCCCCCC(=O)N1C(C)CCC1C (centres undefined) | nt | nt | nt | nt | -7 | nt | nt
CC(C)(C)C1=C(C#N)C(c2cc3c(cc2Br)OCO3)C(C#N)=C(N)O1 (centres undefined) | nt | 18 | 4 | -15 | nt | -3 | 0
CCc1ccc2c(c1)C(O)(CC(=O)c1cccs1)C(=O)N2 (centres undefined) | -13 | 6 | -8 | -9 | -1 | nt | nt
Cc1cc(C)c(S(=O)(=O)c2ccc(Cl)cc2)c(Cl)n1 | -14 | 9 | -14 | 0 | -3 | nt | nt
COc1ccccc1Cc1c(-c2ccco2)nc2ccc(Cl)cn12 | nt | nt | nt | nt | 28* | 18* | 0
CC1(C)CC(N2CCCC2)=CC(=[N+]2CCCCC2)C1 | -3 | 2 | 2 | 4 | 37* | 6 | 0
O=C(NC1CCCCC1c1ccccc1)c1ccccc1 (centres undefined) | nt | nt | nt | nt | 16* | 4 | 0
CCCc1[nH]nc2c1C(c1ccc(OC)c(CSC3=NCCS3)c1)C(C#N)=C(N)O2 (centres undefined) | -5 | 14 | -26 | -33 | 20* | 3 | 1
COc1ccc(CN2CCC(CO)(Cc3cccc(C(F)(F)F)c3)CC2)cc1Cn1cccn1 | 12 | 12 | -25 | -26 | 16* | 4 | 3.9*

Source: PubChem BioAssay
